One data set concerns HCT-116. In words: Antiproliferative activity against human HCT116 cells harboring PI3CA H1047R mutant after 72 hrs by MTT assay. It counts as functional, cell-based. As to conditions: HCT-116, 72 h. The gist of the method:
(§1)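 Cells were grown as monolayers in DMEM + 10% FBS at 37 °C, 5% CO2, and seeded at 3000-5000/well, 24 h before dosing. They were exposed 72 h to final 10.0, 5.0, 1.0 and 0.5 μM. MTT (5 mg/mL in PBS) was then added for 4 h at 37 °C, formazan dissolved in DMSO and read at 570 nm. Three experiments in triplicate; IC50 derived from inhibition ratios.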
In general terms: Tetrazolium dyes change colour on reduction, which living cells bring about.

The next data set relates to MCF7. In words: Antiproliferative activity against human MCF7 cells harboring PI3CA E545K mutant after 72 hrs by MTT assay. Format: functional, cell-based. As to conditions: MCF7, 72 h. The gist of the method: as §1
In data set [1] the target is PI3-kinase p110-alpha/p85-alpha (Homo sapiens, UniProt P42336). In words: Inhibition of P110alpha/p85alpha (unknown origin) using L-alpha-phosphatidylinositol as substrate after 40 mins by ATP depletion assay. It counts as protein-complex assay.
The target in another data set is PI3K p110 beta/p85 alpha (Homo sapiens, UniProt P42338). The data set can be described thus: Inhibition of P110beta/p85alpha (unknown origin) using L-alpha-phosphatidylinositol as substrate after 40 mins by ATP depletion assay. It counts as protein-complex assay.
In data set [2] the target is PI3-kinase subunit gamma/Phosphoinositide 3-kinase regulatory subunit 5 (Homo sapiens, UniProt P48736). In words: Inhibition of P110gamma/PIK3R5 (unknown origin) using L-alpha-phosphatidylinositol as substrate after 40 mins by ATP depletion assay. It counts as protein-complex assay.
For data set [3], the target named is PI3-kinase p110-delta/p85-alpha (Homo sapiens, UniProt O00329). In words: Inhibition of P110delta/p85alpha (unknown origin) using L-alpha-phosphatidylinositol as substrate after 40 mins by ATP depletion assay. It counts as protein-complex assay.
Data set [4] addresses Serine/threonine-protein kinase mTOR (Homo sapiens, UniProt P42345). The data set can be described thus: Inhibition of mTOR (unknown origin) using L-alpha-phosphatidylinositol as substrate after 40 mins by ATP depletion assay.
Data set [5] deals with PI3-kinase p110-alpha/p85-alpha (Homo sapiens) (UniProt P27986+P42336). In words: Ratio of BEZ235 IC50 to compound IC50 for P110alpha/p85alpha (unknown origin) using L-alpha-phosphatidylinositol as substrate after 40 mins by ATP depletion assay. Format: protein-complex assay.
The test system of data set [6] is CCRF S-180. In words: Anticancer activity against mouse S180 cells homografted in mouse assessed as tumor growth inhibition at 20 mg/kg, po qd for 8 days measured on day 9 post dose relative to vehicle-treated control. Format: functional. As to conditions: CCRF S-180, po, read-out: TGI. The gist of the method: (§2)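 3×10^6 S-180 cells injected s.c. into mouse flank (mice 19.5 ± 1.8 g); randomized, 8 per group. Dosing began next day, oral once daily for 8 days in DMSO:PEG400:5% glucose injection (1:7:2, v/v/v); vehicle group got equal solvent volume. Mice sacrificed Day 9, tumors weighed, and tumor-weight inhibitory ratio calculated versus solvent group.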

Data set [7] deals with CCRF S-180. The data set can be described thus: Anticancer activity against mouse S180 cells homografted in mouse assessed as tumor growth inhibition at 40 mg/kg, po qd for 8 days measured on day 9 post dose relative to vehicle-treated control. It counts as functional. As to conditions: CCRF S-180, po, read-out: TGI. Put shortly:
as §2

A further data set relates to Mus musculus. In words: Toxicity in mouse S180 cells homografted mouse assessed as reduction of body weight at 20 to 40 mg/kg, po qd for 8 days. Format: organism-based. As to conditions: in vivo, 192 h. The gist of the method:
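S-180 sarcoma-bearing mice (3×10^6 cells s.c., flank; 8 per group) given oral doses once daily for 8 days in DMSO:PEG400:5% glucose injection (1:7:2, v/v/v), starting the day after implantation; solvent-only group as control. Body weight recorded daily through sacrifice on Day 9.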

As usually defined, the IC50 is the concentration at which inhibition is half-maximal. High values mean lower potency, low ones higher potency.

Chain of PI3-kinase subunit gamma/Phosphoinositide 3-kinase regulatory subunit 5 (P48736 whole entry): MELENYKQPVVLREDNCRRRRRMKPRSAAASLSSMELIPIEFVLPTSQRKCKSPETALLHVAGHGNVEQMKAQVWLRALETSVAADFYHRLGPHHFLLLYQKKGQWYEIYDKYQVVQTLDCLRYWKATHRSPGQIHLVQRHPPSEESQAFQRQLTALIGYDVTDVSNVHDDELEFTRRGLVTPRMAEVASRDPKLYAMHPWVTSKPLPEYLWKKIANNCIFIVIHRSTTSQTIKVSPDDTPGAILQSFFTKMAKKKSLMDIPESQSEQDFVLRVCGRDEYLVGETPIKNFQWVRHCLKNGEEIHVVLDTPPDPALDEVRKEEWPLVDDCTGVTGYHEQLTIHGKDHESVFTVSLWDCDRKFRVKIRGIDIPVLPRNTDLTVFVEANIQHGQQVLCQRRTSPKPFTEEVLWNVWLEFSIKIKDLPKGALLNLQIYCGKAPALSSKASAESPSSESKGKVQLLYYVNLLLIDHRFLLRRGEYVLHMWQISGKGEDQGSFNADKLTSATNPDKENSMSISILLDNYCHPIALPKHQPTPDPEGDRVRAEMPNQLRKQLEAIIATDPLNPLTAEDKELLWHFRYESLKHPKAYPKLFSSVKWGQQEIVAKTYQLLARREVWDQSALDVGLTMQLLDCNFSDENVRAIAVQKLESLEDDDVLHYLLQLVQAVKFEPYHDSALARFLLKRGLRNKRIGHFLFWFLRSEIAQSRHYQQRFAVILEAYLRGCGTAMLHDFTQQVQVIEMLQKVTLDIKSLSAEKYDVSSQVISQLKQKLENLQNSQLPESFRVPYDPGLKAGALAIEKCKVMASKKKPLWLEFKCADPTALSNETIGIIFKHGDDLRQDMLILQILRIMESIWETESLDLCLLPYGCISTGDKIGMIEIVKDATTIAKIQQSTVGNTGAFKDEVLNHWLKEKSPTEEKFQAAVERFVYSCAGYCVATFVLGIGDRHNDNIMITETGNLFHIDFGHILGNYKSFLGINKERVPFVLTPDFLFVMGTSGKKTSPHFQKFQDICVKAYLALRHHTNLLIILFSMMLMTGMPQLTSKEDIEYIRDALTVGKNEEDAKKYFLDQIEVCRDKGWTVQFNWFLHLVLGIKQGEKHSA
Chain of PI3-kinase subunit gamma/Phosphoinositide 3-kinase regulatory subunit 5 (Q8WYR1 whole entry, further chain): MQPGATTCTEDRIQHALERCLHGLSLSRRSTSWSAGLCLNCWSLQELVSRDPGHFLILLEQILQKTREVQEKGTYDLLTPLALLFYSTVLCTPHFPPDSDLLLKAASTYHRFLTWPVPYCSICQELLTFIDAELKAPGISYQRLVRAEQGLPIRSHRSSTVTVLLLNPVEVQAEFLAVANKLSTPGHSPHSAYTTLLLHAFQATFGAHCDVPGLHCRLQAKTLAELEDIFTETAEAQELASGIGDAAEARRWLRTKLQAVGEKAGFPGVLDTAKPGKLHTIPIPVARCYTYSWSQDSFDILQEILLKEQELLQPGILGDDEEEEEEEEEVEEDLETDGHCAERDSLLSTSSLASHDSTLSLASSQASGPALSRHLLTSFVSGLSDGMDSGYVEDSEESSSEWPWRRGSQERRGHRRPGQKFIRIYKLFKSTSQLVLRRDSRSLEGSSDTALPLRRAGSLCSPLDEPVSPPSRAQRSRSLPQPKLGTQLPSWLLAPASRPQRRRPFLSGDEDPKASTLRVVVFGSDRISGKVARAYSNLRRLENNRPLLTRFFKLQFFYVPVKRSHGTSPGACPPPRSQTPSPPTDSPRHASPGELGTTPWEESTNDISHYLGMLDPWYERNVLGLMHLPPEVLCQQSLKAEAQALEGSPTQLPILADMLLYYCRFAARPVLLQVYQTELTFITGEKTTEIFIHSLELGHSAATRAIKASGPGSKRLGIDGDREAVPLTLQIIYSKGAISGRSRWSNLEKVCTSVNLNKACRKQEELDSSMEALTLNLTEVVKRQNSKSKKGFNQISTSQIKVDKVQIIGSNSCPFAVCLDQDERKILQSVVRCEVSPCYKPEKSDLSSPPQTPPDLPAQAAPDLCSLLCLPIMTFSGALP
Chain of PI3-kinase p110-delta/p85-alpha (P27986 whole entry): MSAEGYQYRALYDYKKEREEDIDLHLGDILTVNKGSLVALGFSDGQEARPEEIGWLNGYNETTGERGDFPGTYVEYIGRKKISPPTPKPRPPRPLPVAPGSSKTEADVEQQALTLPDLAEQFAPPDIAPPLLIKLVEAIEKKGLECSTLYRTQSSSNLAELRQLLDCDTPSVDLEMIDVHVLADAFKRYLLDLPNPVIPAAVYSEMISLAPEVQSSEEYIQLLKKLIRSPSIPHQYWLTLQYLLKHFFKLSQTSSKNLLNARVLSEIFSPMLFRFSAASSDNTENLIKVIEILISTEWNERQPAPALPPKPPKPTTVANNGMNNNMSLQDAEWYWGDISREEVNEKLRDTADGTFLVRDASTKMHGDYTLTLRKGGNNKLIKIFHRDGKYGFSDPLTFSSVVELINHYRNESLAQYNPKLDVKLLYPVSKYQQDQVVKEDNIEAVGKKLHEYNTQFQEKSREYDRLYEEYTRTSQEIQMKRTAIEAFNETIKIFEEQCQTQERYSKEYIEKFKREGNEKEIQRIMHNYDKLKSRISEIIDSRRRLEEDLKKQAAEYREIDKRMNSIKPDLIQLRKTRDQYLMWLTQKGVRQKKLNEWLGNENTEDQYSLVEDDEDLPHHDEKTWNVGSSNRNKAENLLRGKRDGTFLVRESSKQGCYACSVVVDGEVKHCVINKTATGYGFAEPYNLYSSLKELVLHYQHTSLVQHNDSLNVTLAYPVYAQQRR
Chain of PI3-kinase p110-delta/p85-alpha (O00329 whole entry): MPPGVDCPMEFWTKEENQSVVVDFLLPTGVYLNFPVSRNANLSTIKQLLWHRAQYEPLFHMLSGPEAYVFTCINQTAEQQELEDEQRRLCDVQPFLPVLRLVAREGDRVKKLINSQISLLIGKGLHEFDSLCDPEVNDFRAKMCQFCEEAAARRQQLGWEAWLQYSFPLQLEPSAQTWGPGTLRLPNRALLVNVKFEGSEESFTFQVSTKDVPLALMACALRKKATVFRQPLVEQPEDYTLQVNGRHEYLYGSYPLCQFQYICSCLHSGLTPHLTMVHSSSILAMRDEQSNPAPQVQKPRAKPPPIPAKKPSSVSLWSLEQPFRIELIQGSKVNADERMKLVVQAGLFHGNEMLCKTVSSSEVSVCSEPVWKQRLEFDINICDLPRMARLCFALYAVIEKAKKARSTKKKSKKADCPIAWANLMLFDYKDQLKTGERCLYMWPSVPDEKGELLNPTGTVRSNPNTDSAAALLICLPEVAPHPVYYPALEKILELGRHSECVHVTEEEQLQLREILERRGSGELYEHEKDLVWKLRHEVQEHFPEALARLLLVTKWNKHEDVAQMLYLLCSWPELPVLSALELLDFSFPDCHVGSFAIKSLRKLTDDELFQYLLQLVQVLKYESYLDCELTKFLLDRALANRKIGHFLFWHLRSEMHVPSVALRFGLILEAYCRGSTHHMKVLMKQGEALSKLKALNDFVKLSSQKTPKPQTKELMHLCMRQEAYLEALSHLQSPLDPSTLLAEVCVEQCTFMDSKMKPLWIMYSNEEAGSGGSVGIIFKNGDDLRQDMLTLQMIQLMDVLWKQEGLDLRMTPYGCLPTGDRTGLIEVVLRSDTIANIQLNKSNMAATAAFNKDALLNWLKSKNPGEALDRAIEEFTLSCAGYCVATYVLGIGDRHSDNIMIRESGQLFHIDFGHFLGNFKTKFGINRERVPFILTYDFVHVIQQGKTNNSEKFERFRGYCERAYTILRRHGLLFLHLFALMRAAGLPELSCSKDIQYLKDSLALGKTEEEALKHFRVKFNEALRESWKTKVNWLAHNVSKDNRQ
Chain of PI3K p110 beta/p85 alpha (P27986 whole entry): as the sequence (P27986 whole entry) above
Chain of PI3K p110 beta/p85 alpha (P42338 whole entry): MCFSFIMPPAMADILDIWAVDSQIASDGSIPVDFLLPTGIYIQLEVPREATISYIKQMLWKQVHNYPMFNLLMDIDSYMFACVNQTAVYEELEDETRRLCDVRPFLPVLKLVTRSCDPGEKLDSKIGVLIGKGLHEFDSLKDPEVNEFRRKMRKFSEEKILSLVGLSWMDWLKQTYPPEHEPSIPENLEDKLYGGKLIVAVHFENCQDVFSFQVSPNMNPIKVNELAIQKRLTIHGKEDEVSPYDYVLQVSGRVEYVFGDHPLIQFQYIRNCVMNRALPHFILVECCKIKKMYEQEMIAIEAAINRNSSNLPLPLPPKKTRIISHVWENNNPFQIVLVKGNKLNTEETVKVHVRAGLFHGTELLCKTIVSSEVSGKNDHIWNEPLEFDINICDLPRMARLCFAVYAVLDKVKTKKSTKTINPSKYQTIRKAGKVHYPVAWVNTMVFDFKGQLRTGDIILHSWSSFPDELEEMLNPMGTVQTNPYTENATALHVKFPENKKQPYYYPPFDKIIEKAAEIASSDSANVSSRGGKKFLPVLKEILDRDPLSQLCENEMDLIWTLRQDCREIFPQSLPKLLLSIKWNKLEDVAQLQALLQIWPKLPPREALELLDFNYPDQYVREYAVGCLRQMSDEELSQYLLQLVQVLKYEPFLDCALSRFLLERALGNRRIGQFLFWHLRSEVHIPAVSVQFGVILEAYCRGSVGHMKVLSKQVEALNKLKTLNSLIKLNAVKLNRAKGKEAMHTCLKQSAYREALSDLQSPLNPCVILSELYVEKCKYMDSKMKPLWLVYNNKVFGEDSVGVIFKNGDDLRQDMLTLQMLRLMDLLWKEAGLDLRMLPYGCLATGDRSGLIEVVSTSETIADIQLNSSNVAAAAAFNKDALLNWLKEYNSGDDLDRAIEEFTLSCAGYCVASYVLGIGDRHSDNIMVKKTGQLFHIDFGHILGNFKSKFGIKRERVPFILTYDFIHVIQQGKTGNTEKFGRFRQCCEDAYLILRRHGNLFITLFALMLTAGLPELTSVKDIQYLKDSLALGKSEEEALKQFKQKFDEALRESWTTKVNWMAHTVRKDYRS

Consider `COc1ncc(-c2ccc3ncn([C@@H]4CCN(C(=O)C5CC5)C4)c(=O)c3c2)cc1NS(=O)(=O)c1ccc(F)cc1`, for which the IC50 in the data set on HCT-116 turned out to be 6090 nM; with MCF7, 2260 nM.

`COc1ncc(-c2ccc3ncn(CCN4CCOCC4)c(=O)c3c2)cc1NS(=O)(=O)c1ccc(Cl)cc1`: the IC50 in the data set with HCT-116 worked out at 2020 nM; in the data set on MCF7, 4140 nM.

In the case of `COc1ncc(-c2ccc3ncn(C4CCN(C(=O)C5CC5)CC4)c(=O)c3c2)cc1NS(=O)(=O)c1ccc(F)cc1`, the IC50 in the data set with HCT-116 came out at 1350 nM; in the data set on MCF7, 2730 nM.

With `COc1ncc(-c2ccc3ncn(C4CCNCC4)c(=O)c3c2)cc1NS(=O)(=O)c1ccc(F)cc1`, the IC50 in the data set on HCT-116 is 1150 nM; in the data set on MCF7, 1670 nM.

Regarding `COc1ncc(-c2ccc3ncn(CCN4CCCC4)c(=O)c3c2)cc1NS(=O)(=O)c1ccc(F)cc1`, the IC50 with HCT-116 amounted to 2640 nM; in the data set with MCF7, 3820 nM.

Regarding `CCCCn1cnc2ccc(-c3cnc(OC)c(NS(=O)(=O)c4ccc(F)cc4)c3)cc2c1=O`, the IC50 with HCT-116 stood at 4060 nM; in the data set with MCF7 it was 3930 nM.

As for `COc1ncc(-c2ccc3ncn(CCN(C)C)c(=O)c3c2)cc1NS(=O)(=O)c1ccc(F)cc1`, the results for the IC50 in the data set with HCT-116 and in the data set on MCF7 were 2690 nM and 3720 nM, respectively.

Take `COc1ncc(-c2ccc3ncn(Cc4ccccc4)c(=O)c3c2)cc1NS(=O)(=O)c1ccc(F)cc1`: the IC50 in the data set with HCT-116 is 4740 nM; in the data set on MCF7, 5900 nM.

On to `CCN(CC)CCn1cnc2ccc(-c3cnc(OC)c(NS(=O)(=O)c4ccc(F)cc4F)c3)cc2c1=O`, for which the IC50 in the data set on HCT-116 came out at 1030 nM; with MCF7, 2590 nM.

As for `COc1ncc(-c2ccc3ncn(C4CCN(C(=O)OC(C)(C)C)CC4)c(=O)c3c2)cc1NS(=O)(=O)c1ccc(F)cc1`, the IC50 with HCT-116 came out at 1530 nM; in the data set on MCF7 it was 4360 nM.

Consider `COc1ncc(-c2ccc3ncn(CCN4CCN(C)CC4)c(=O)c3c2)cc1NS(=O)(=O)c1ccc(F)cc1`, for which the figures for the IC50 with HCT-116 and in the data set with MCF7 were 1450 nM and 3000 nM, respectively.

As for `COc1ncc(-c2ccc3ncn(Cc4cccnc4)c(=O)c3c2)cc1NS(=O)(=O)c1ccc(F)cc1`, the results for the IC50 in the data set on HCT-116 and with MCF7 were 1290 nM and 1780 nM, respectively.

With `COc1ncc(-c2ccc3ncn(C4CCN(CC5CC5)CC4)c(=O)c3c2)cc1NS(=O)(=O)c1ccc(F)cc1`, the IC50 in the data set with HCT-116 was determined as 1220 nM; with MCF7 it was 2260 nM.

Consider `COc1ncc(-c2ccc3ncn(CCN4CCCCC4)c(=O)c3c2)cc1NS(=O)(=O)c1ccc(F)cc1`, for which the values for the IC50 in the data set with HCT-116 and in the data set on MCF7 were 2750 nM and 2950 nM, respectively.

As for `COc1ncc(-c2ccc3ncn(C4CCN(C(=O)C5CCOCC5)CC4)c(=O)c3c2)cc1NS(=O)(=O)c1ccc(F)cc1`, the IC50 with HCT-116 was 960 nM; in the data set with MCF7, 2900 nM.

`COc1ncc(-c2ccc3ncn(CCN4CCOCC4)c(=O)c3c2)cc1NS(=O)(=O)c1ccc(F)cc1`: the figures for the IC50 in the data set on HCT-116 and in the data set on MCF7 were 1820 nM and 3200 nM, respectively.

For the molecule `COc1ncc(-c2ccc3ncn([C@H]4CCN(C(=O)C5CC5)C4)c(=O)c3c2)cc1NS(=O)(=O)c1ccc(F)cc1`, the half-inhibitory concentration (IC50) is 710 nM with HCT-116; 2360 nM in the data set on MCF7; 7.3 nM in data set [1]; 209 nM on PI3K p110 beta/p85 alpha; 116 nM in [2]; 106 nM in data set [3]. Moreover, in [4], the IC50 was 208 nM. Further, the Ratio IC50 in [5] came to 10. Besides, the inhibition in vivo at 20 mg/kg with CCRF S-180 [6] worked out at 34.5%. Moreover, the inhibition in vivo at 40 mg/kg in the data set on CCRF S-180 [7] was found to be 58%. In the data set on Mus musculus, the Activity entry is “Toxic”.

Turning to `Cn1c(=O)n(-c2ccc(C(C)(C)C#N)cc2)c2c3cc(-c4cnc5ccccc5c4)ccc3ncc21` [DACTOLISIB], the IC50 with HCT-116 is 560 nM; in the data set with MCF7, 1090 nM.

For `COc1ncc(-c2ccc3ncn([C@H]4CCN(C(=O)OC(C)(C)C)C4)c(=O)c3c2)cc1NS(=O)(=O)c1ccc(F)cc1`, the IC50 amounted to 660 nM with HCT-116 and 2730 nM in the data set on MCF7.

In the case of `CCN(CC)CCn1cnc2ccc(-c3cnc(OC)c(NS(=O)(=O)c4ccc(F)cc4)c3)cc2c1=O`, the 50% inhibitory concentration (IC50) with HCT-116 amounted to 1200 nM; with MCF7, 2340 nM.

As to `COc1ncc(-c2ccc3ncn([C@H]4CCNC4)c(=O)c3c2)cc1NS(=O)(=O)c1ccc(F)cc1`, the IC50 is 1460 nM with HCT-116 and 2770 nM with MCF7.

For `COc1ccc(Cn2cnc3ccc(-c4cnc(OC)c(NS(=O)(=O)c5ccc(F)cc5)c4)cc3c2=O)cc1`, the IC50 stood at 2800 nM with HCT-116 and 3340 nM with MCF7.

For `COc1ncc(-c2ccc3ncn(-c4ccc(CN5CCN(C)CC5)cc4)c(=O)c3c2)cc1NS(=O)(=O)c1ccc(F)cc1`, the IC50 came out at 1250 nM in the data set with HCT-116 and 4600 nM in the data set with MCF7.

As to `COc1ncc(-c2ccc3ncn([C@H]4CCN(C(=O)C5CCOCC5)C4)c(=O)c3c2)cc1NS(=O)(=O)c1ccc(F)cc1`, the figures for the IC50 in the data set on HCT-116 and in the data set on MCF7 were 600 nM and 1620 nM, respectively.

On to `COc1ncc(-c2ccc3ncn(C4CCN(C(C)=O)CC4)c(=O)c3c2)cc1NS(=O)(=O)c1ccc(F)cc1`, for which the IC50 worked out at 1300 nM with HCT-116 and 2630 nM in the data set on MCF7.

`COc1ncc(-c2ccc3ncn([C@H]4CCN(C(C)=O)C4)c(=O)c3c2)cc1NS(=O)(=O)c1ccc(F)cc1`: the IC50 turned out to be 1250 nM in the data set with HCT-116 and 2520 nM in the data set on MCF7.

Regarding `COc1ncc(-c2ccc3ncn([C@H]4CCN(CC5CC5)C4)c(=O)c3c2)cc1NS(=O)(=O)c1ccc(F)cc1`, the IC50 in the data set on HCT-116 turned out to be 670 nM; in the data set on MCF7, 1030 nM; in data set [1], 6.7 nM; against PI3K p110 beta/p85 alpha, 24 nM; in data set [2], 181 nM; in [3], 21 nM. This molecule also displayed an IC50 in [4] of 114 nM. The Ratio IC50 in [5] was 10.

Take `COc1ncc(-c2ccc3ncn(-c4ccc(CN5CCOCC5)cc4)c(=O)c3c2)cc1NS(=O)(=O)c1ccc(F)cc1`: the half-maximal inhibitory concentration (IC50) was 1420 nM in the data set on HCT-116 and 3490 nM in the data set on MCF7.

For the molecule `COc1ncc(-c2ccc3ncn(CCN4CCOCC4)c(=O)c3c2)cc1NS(=O)(=O)c1ccc(C)cc1`, the IC50 was 1350 nM with HCT-116 and 3480 nM in the data set with MCF7.

Turning to `COc1ncc(-c2ccc3ncn([C@@H]4CCN(C(C)=O)C4)c(=O)c3c2)cc1NS(=O)(=O)c1ccc(F)cc1`, the IC50 came out at 4720 nM with HCT-116 and 2450 nM in the data set on MCF7.

With `COc1ncc(-c2ccc3ncn(Cc4ccncc4)c(=O)c3c2)cc1NS(=O)(=O)c1ccc(F)cc1`, the IC50 in the data set on HCT-116 was 2950 nM; with MCF7, 1840 nM.

For the molecule `COc1ncc(-c2ccc3ncn([C@@H]4CCN(CC5CC5)C4)c(=O)c3c2)cc1NS(=O)(=O)c1ccc(F)cc1`, the results for the IC50 in the data set on HCT-116 and in the data set with MCF7 were 4880 nM and 2030 nM, respectively.
